Measured values taken from ChEMBL document CHEMBL2021777 (J Med Chem, 2012).

Key:
[1] = biological target: Neuronal acetylcholine receptor; alpha2/beta4 (Rattus norvegicus, UniProt P12389+P12392); experiment: Displacement of [3H] epibatidine from rat alpha2beta4 nAChR by beta scintillation counting; type: protein-complex assay
[2] = biological target: Neuronal acetylcholine receptor; alpha4/beta2 (Rattus norvegicus, UniProt P09483+P12390); experiment: Displacement of [3H] epibatidine from rat alpha4beta2* nAChR in rat forebrain by beta scintillation counting
Rattus norvegicus = organism: Rattus norvegicus; experiment: Selectivity ratio of Ki for rat alpha3beta4 to Ki for rat alpha4beta2
Procedure, shortened: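 Ki values from [3H]epibatidine competition binding at heterologously expressed rat nAChR subtypes, using the PDSP protocol; selectivity taken as the α3β4/α4β2 Ki ratio.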

[3] = biological target: T1, 5-hydroxytryptamine receptor 1A (Homo sapiens) (UniProt P08908); experiment: Displacement of [3H]8-OH-DPAT from 5-HT1A at 10 uM
T1 sequence (whole entry): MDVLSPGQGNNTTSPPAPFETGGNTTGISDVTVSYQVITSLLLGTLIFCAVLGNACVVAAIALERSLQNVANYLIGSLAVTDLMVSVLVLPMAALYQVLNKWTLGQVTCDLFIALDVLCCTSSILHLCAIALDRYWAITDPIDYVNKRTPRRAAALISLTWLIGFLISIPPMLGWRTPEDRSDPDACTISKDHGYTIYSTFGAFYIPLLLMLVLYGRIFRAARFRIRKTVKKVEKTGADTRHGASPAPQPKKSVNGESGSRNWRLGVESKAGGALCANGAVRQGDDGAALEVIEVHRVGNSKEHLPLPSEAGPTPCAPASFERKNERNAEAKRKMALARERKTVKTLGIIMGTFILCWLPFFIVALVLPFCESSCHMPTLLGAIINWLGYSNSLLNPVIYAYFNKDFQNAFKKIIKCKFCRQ

[4] = biological target: 5-hydroxytryptamine receptor 1E (Homo sapiens) (UniProt P28566); experiment: Displacement of [3H]5-HT from 5-HT1E at 10 uM
[5] = biological target: 5-hydroxytryptamine receptor 6 (Homo sapiens) (UniProt P50406); experiment: Displacement of [3H]LSD from 5-HT6 at 10 uM
[6] = biological target: 5-hydroxytryptamine receptor 7 (Homo sapiens) (UniProt P34969); experiment: Displacement of [3H]LSD from 5-HT7 at 10 uM
[7] = biological target: D(1A) dopamine receptor (Homo sapiens) (UniProt P21728); experiment: Displacement of [3H][…] from D1 at 10 uM
[8] = biological target: T2, Alpha-1A adrenergic receptor (Homo sapiens) (UniProt P35348); experiment: Displacement of [3H]Prazosin from alpha1A adrenergic receptor at 10 uM
T2 sequence (whole entry): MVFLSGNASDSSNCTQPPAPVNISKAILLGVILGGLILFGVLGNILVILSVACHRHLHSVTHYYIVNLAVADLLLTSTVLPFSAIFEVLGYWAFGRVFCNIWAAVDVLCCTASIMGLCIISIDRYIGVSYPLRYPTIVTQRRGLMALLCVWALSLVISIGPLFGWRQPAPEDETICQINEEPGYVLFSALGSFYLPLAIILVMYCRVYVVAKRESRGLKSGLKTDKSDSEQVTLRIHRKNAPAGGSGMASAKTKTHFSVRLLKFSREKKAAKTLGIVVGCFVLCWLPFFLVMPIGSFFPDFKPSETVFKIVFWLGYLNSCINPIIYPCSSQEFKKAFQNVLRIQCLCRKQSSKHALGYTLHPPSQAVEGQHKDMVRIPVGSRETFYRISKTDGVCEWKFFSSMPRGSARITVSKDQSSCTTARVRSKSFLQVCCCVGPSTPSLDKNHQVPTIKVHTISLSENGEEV

[9] = biological target: T3, Alpha-2B adrenergic receptor (Homo sapiens) (UniProt P18089); experiment: Displacement of [3H]Clonidine from alpha2B adrenergic receptor at 10 uM
T3 sequence (whole entry): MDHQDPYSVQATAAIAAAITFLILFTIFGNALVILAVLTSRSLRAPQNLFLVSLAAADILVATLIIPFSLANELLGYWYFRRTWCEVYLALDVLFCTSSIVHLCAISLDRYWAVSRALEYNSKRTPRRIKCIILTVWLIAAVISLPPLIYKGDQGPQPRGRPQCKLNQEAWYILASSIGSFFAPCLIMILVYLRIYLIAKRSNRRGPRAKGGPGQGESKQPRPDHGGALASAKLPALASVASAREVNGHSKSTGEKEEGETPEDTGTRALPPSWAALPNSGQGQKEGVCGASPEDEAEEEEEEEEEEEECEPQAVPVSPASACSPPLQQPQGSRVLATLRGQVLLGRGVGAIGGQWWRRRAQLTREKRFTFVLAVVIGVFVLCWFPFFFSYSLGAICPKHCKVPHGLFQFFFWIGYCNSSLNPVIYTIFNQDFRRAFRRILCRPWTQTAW

[10] = biological target: T4, Alpha-2C adrenergic receptor (Homo sapiens) (UniProt P18825); experiment: Displacement of [3H]Clonidine from alpha2C adrenergic receptor at 10 uM
T4 sequence (whole entry): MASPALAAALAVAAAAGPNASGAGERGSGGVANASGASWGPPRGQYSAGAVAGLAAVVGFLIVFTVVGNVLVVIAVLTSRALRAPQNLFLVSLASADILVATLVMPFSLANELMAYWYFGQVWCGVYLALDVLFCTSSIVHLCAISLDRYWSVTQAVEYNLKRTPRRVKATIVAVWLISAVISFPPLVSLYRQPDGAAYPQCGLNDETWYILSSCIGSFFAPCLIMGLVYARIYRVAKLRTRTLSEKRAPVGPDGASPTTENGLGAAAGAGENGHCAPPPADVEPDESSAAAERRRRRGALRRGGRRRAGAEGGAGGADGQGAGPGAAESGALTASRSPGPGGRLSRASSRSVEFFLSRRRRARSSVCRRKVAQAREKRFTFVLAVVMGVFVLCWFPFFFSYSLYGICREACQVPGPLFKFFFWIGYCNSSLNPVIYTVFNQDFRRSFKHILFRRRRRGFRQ

[11] = biological target: Kappa-type opioid receptor (Homo sapiens) (UniProt P41145); experiment: Displacement of [3H]U69593 from kappa opioid receptor at 10 uM
[12] = biological target: Mu-type opioid receptor (Homo sapiens) (UniProt P35372); experiment: Displacement of [3H]DAMGO from mu opioid receptor at 10 uM
[13] = biological target: Sigma non-opioid intracellular receptor 1 (Homo sapiens) (UniProt Q99720); experiment: Displacement of [3H]Pentazocine from sigma1 receptor at 10 uM
[14] = Metabolic stability in human liver microsomes assessed as compound remaining at 1 uM after 1 hr; type: ADME, Microsome; conditions: read-out: Stability
Procedure, shortened: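 Compound at 1 μM incubated for 1 h with human or mouse liver microsomes; percent of parent remaining unchanged.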

Cytochrome P450 2D6 = Cytochrome P450 2D6 (Homo sapiens, UniProt P10635); experiment: Inhibition of CYP2D6 up to 10 uM; type: ADME
Procedure, shortened: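 Percent inhibition of CYP isoforms (CYP1A, CYP2C9, CYP2C19, CYP2D6, CYP3A; CYP1A2 reported) with test compound at concentrations up to 10 μM.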

[15] = Displacement of [3H]Muscimol from GABA(A) at 10 uM

Chain of Sigma non-opioid intracellular receptor 1 (Homo sapiens) (Q99720 whole entry): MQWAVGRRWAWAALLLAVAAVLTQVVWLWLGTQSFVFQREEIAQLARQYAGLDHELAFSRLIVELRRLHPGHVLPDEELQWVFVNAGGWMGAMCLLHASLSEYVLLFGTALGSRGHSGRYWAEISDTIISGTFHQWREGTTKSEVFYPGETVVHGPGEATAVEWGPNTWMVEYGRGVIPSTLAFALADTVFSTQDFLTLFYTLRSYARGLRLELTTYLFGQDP
Chain of Mu-type opioid receptor (Homo sapiens) (P35372 whole entry): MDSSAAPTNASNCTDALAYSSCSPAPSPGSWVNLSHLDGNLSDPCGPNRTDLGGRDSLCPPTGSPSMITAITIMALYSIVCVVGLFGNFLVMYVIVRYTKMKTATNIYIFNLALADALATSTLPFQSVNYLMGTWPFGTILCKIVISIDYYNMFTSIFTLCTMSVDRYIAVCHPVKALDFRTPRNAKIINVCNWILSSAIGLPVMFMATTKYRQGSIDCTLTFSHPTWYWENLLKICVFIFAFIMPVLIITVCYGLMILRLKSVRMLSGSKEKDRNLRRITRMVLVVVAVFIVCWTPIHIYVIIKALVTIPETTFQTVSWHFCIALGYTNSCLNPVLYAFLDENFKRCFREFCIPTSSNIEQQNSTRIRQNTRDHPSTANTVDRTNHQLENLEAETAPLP
Chain of Cytochrome P450 2D6 (P10635 whole entry, canonical isoform): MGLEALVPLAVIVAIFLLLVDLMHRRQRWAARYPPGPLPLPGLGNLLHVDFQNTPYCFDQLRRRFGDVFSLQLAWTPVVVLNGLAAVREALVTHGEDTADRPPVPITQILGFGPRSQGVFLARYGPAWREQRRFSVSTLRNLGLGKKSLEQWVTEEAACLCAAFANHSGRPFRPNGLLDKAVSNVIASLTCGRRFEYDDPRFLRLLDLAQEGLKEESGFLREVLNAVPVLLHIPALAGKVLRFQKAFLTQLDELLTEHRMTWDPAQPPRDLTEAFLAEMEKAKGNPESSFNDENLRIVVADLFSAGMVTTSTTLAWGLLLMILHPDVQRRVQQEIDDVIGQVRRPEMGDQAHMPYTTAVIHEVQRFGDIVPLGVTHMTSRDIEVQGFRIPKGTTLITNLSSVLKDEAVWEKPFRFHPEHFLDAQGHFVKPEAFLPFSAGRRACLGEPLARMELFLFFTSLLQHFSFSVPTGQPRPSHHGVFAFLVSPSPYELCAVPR
Chain of D(1A) dopamine receptor (Homo sapiens) (P21728 whole entry): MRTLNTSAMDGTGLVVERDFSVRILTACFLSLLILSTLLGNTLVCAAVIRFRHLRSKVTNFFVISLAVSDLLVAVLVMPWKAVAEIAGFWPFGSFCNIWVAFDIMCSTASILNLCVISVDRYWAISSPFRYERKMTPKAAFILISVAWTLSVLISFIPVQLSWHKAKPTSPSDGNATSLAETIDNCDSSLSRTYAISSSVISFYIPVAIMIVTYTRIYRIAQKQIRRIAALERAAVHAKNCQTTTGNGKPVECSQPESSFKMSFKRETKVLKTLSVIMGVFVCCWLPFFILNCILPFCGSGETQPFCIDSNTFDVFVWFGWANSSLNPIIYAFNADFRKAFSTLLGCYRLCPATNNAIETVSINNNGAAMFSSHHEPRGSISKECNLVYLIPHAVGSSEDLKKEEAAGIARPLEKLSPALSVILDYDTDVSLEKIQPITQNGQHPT
Chain of Neuronal acetylcholine receptor; alpha2/beta4 (P12389 whole entry): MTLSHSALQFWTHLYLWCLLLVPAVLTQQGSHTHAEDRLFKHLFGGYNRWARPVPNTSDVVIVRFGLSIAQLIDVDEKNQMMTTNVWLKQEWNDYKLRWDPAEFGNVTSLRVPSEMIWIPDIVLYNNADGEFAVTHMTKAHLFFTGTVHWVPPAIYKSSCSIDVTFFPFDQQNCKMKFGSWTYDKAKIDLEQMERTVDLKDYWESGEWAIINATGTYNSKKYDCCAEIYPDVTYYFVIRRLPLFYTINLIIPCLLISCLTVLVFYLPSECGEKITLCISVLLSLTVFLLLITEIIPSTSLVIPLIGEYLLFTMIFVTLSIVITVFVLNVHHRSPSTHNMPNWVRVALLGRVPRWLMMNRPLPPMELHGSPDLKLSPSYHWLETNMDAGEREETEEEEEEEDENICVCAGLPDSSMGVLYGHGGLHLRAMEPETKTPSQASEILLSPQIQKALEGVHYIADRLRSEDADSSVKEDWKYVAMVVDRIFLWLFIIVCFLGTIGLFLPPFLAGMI
Chain of Neuronal acetylcholine receptor; alpha2/beta4 (P12392 whole entry): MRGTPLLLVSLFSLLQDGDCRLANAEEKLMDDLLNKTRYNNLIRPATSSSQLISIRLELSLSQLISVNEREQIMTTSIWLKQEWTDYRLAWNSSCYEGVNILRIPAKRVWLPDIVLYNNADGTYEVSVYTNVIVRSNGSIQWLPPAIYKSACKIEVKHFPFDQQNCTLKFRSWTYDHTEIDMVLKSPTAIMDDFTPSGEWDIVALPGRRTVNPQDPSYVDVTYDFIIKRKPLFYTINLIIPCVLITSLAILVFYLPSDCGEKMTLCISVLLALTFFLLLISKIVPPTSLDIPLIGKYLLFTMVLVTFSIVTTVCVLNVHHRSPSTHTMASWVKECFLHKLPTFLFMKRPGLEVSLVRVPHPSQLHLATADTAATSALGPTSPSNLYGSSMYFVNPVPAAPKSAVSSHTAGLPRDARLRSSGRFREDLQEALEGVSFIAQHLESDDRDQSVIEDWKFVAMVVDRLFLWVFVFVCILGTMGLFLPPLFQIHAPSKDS
Chain of Neuronal acetylcholine receptor; alpha4/beta2 (P09483 whole entry): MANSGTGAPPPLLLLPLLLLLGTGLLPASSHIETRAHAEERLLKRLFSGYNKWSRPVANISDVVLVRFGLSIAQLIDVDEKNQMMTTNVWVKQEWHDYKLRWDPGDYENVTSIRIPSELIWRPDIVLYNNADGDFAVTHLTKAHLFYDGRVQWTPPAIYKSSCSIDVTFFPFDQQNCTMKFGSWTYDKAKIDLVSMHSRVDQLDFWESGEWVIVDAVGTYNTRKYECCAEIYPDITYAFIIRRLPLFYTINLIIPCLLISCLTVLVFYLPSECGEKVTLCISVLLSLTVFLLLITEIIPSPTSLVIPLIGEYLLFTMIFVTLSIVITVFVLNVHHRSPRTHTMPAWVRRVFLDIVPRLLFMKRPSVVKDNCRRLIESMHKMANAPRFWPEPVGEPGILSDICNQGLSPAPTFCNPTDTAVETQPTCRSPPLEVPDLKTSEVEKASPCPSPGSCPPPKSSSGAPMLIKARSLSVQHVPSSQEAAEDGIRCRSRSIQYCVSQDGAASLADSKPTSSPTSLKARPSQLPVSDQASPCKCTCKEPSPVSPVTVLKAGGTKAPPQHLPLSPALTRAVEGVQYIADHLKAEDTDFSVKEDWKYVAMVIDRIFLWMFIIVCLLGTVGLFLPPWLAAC
Chain of Neuronal acetylcholine receptor; alpha4/beta2 (P12390 whole entry): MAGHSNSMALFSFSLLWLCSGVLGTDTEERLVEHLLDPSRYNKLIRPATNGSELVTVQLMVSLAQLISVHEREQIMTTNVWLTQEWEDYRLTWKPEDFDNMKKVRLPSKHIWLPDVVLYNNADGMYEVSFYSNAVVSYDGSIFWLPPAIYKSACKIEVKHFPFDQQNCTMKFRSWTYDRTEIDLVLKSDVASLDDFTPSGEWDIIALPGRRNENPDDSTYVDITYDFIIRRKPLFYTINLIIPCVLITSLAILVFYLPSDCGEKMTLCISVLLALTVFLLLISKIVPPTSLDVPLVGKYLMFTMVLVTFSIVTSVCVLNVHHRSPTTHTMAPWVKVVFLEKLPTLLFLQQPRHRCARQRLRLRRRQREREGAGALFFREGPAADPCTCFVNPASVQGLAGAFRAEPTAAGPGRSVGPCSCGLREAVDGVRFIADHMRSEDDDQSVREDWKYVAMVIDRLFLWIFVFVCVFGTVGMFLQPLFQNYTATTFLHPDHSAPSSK
Chain of Kappa-type opioid receptor (Homo sapiens) (P41145 whole entry): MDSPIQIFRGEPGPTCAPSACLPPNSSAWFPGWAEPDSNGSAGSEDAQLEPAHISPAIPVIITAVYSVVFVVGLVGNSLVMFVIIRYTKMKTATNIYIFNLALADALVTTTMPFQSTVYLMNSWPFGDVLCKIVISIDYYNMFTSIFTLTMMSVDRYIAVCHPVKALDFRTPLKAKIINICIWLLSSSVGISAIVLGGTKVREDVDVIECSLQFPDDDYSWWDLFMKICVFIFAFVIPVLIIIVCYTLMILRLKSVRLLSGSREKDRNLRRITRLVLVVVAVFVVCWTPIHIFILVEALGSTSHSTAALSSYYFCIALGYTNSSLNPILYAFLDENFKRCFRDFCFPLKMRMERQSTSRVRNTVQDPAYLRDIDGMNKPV
Chain of 5-hydroxytryptamine receptor 7 (Homo sapiens) (P34969 whole entry): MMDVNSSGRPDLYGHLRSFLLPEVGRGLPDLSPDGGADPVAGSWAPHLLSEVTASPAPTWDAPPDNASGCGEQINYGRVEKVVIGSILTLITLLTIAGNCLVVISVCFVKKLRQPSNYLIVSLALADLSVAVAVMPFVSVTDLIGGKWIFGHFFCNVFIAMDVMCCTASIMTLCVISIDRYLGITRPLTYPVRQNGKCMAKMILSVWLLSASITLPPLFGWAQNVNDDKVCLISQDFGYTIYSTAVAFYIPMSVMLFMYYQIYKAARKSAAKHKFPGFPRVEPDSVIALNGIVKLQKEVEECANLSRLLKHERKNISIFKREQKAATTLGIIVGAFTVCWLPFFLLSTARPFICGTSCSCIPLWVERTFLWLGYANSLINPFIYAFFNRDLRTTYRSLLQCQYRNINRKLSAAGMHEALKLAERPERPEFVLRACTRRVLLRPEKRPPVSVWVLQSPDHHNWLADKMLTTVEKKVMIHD
Chain of 5-hydroxytryptamine receptor 1E (Homo sapiens) (P28566 whole entry): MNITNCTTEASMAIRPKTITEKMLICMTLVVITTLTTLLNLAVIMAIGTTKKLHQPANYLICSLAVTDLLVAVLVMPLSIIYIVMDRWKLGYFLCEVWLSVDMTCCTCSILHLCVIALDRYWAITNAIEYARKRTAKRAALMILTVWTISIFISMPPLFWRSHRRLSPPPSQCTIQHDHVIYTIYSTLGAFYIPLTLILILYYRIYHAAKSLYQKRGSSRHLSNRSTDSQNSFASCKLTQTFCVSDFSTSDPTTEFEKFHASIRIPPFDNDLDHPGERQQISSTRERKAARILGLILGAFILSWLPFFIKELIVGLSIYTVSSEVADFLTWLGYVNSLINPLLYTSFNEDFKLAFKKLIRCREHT

Structure (SMILES)	Ki [1]	Ki [2]	Ratio Ki (Rattus norvegicus)	inhibition [3]	inhibition [4]	inhibition [5]	inhibition [6]	inhibition [7]	inhibition [8]	inhibition [9]	inhibition [10]	inhibition [11]	inhibition [12]	inhibition [13]	remaining at 1 h, 1 µM [14]	inhibition (INH) (Cytochrome P450 2D6)	inhibition [15]
CNC(=O)OCC[C@H]1C[C@@H]1c1cncc(OC[C@@H]2CCN2)c1	1890 nM	1.7 nM	> 100000	25%	-8.2%	-6.4%	32.1%	2.1%	2.5%	12.4%	42%	19.1%	37.3%	3.9%	98%	<= 25%	-1.1%
OCC[C@H]1C[C@@H]1c1cncc(OC[C@@H]2CCN2)c1	249 nM	0.5 nM	65200	-7.7%	6.7%	-7.1%	24.9%	51.2%	-1.6%	9.9%	17.6%	3.7%	0.4%	0.5%	80%	<= 25%	-2.5%
COCC[C@H]1C[C@@H]1c1cncc(OC[C@@H]2CCN2)c1	236 nM	0.3 nM	> 100000	-7.2%	13.4%	1.4%	22.7%	90.3%	-1.6%	16.4%	30.6%	7.2%	-5.6%	58.7%	84%	<= 25%	2%
